Results reported in ChEMBL document CHEMBL1140169, “Discovery of novel PPAR ligands by a virtual screening approach based on pharmacophore modeling, 3D shape, and electrostatic similarity screening” (J Med Chem, 2008).
Calls of active or inactive are those of the source. The rule behind the calls is not given here.

Key:
[1] = molecular target: T1, Peroxisome proliferator-activated receptor gamma (Homo sapiens) (UniProt P37231); assay: Activation of human PPARgamma ligand binding domain expressed in MEF cells co-transfected with fused Gal4-DBD at 10 uM after 18 hrs by luciferase reporter gene assay relative to rosiglitazone; type: cell-based
T1 sequence (whole entry): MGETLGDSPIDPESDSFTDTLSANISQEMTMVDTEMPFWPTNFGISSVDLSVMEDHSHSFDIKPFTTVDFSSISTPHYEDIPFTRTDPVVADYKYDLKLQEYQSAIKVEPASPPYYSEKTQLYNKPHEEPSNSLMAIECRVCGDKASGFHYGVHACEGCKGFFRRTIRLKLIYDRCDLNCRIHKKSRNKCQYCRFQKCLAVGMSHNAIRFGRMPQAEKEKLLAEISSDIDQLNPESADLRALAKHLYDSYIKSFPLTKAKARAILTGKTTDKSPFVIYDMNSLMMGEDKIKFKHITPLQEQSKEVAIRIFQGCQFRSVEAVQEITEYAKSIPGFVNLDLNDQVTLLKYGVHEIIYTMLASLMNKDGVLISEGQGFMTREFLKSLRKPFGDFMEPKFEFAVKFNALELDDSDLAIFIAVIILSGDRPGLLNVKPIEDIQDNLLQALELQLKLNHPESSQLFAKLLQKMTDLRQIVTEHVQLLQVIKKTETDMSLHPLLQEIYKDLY
In short: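 MEFs (DMEM, 10% calf serum) transfected with Gal4-hPPARγ-LBD, 4xUAS-TK-Luc and CMV-β-gal by Metafectene. Compound at 10 µM was added 6 h later and luciferase/β-gal read after 18 h. Activity is expressed as percent of the response to 1 µM rosiglitazone. Triplicates measured in duplicate.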

[2] = molecular target: T2, Peroxisome proliferator-activated receptor delta (Homo sapiens, UniProt Q03181); assay: Displacement of fluorescent pan PPAR agonist form GST-tagged human PPARdelta ligand binding domain by FRET assay
T2 sequence (Q03181 whole entry): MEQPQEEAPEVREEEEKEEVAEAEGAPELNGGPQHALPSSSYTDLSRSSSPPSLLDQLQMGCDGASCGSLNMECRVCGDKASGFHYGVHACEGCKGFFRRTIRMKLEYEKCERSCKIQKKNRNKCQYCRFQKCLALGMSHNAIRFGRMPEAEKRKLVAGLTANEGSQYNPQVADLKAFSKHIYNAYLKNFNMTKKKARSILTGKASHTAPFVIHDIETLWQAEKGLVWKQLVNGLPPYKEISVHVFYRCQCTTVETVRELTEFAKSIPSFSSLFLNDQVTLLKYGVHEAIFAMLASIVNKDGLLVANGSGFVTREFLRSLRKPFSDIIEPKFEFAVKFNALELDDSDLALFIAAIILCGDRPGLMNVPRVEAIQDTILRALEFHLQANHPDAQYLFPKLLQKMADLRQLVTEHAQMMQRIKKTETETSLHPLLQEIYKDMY
In short: (§1)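 TR-FRET (LanthaScreen) competitive binding: purified GST-tagged PPAR LBD labelled with terbium anti-GST antibody, with a fluorescent pan-PPAR agonist tracer. Displacement was read as RFU over dose-response series in triplicate. IC50 came from a one-site sigmoidal fit. Reference ligands were GW7647 (PPARα) and L165041 (PPARδ).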

[3] = molecular target: T3, Peroxisome proliferator-activated receptor alpha (Homo sapiens) (UniProt Q07869); assay: Activation of human PPARalpha ligand binding domain expressed in mouse Hepa 1-6 cells co-transfected with fused Gal4-DBD at 0.1 to 10 uM by luciferase reporter gene assay relative to control; type: cell-based
T3 sequence (whole entry): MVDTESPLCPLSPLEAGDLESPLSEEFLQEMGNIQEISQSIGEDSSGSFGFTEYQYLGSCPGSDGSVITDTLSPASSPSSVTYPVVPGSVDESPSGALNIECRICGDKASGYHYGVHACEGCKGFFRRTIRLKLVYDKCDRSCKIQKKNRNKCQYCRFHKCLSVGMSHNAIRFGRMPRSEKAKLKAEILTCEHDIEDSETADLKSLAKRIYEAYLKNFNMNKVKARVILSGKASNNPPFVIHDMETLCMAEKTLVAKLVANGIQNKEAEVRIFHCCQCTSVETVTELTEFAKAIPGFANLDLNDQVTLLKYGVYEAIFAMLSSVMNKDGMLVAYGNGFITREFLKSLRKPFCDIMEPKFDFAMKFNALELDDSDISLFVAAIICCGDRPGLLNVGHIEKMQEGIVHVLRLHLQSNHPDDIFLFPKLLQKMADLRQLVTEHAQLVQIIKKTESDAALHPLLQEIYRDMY
In short: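 Hepa 1-6 cells (MEM, 10% FCS, penicillin/streptomycin) transfected at 50–70% confluence using Metafectene with Gal4-hPPARα-LBD (0.001 µg plus 0.099 µg pBSK), 4xUAS-TK-Luc reporter and CMV-β-galactosidase. Six hours later, compound was added at 0.1, 1 and 10 µM. Lysis and luminometry after 18 h. Luciferase normalized to β-gal, expressed as fold induction over 0.1% DMSO vehicle. Triplicates, each measured in duplicate.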

[4] = molecular target: T4, Peroxisome proliferator-activated receptor gamma (Homo sapiens, UniProt P37231)
T4 sequence (P37231 whole entry): T1 sequence (whole entry)

[5] = molecular target: T5, Peroxisome proliferator-activated receptor delta (Homo sapiens) (UniProt Q03181); assay: Antagonist activity at human PPARdelta ligand binding domain expressed in MEF cells co-transfected with Gal4-DBD assessed as reduction of L165041-induced transactivation response at 1 uM by luciferase reporter gene assay; type: cell-based
T5 sequence (whole entry): T2 sequence (Q03181 whole entry)
In short: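 MEFs transfected with Gal4-hPPARδ-LBD, UAS-luciferase reporter and CMV-β-gal. Starting 6 h post-transfection, cells were co-treated with 1 µM L165041 and a range of compound doses. After 18 h, β-gal-normalized luciferase was compared with the L165041 response. Triplicates measured in duplicate.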

[6] = molecular target: T3, Peroxisome proliferator-activated receptor alpha (Homo sapiens); assay: Activation of human PPARalpha ligand binding domain expressed in mouse Hepa 1-6 cells co-transfected with fused Gal4-DBD at 10 uM after 18 hrs by luciferase reporter gene assay relative to GW-7647; type: cell-based
In short: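 Gal4-hPPARα-LBD/UAS-luciferase transactivation in Hepa 1-6 cells (Metafectene transfection, β-gal normalization). Compound at 10 µM was added 6 h post-transfection and read 18 h later. Activity is given as percent of the response to 30 nM GW7647. Triplicates measured in duplicate.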

[7] = molecular target: T6, Peroxisome proliferator-activated receptor alpha (Homo sapiens, UniProt Q07869); assay: Displacement of fluorescent pan PPAR agonist form GST-tagged human PPARalpha ligand binding domain by FRET assay; in short: as §1
T6 sequence (Q07869 whole entry): T3 sequence (whole entry)

Activity [1] | IC50 [2] | Activity [3] | IC50 [4] | Activity [5] | Activity [6] | IC50 [7] | Structure (SMILES)
20% | 7.2 µM | Active | 13 µM | Active | – | – | COC(=O)c1ccc(NC(=O)C[C@H]2C(=O)N(c3cccc(OC)c3)C(=O)N2Cc2ccc(OC)cc2)cc1
– | 34 µM | Active | – | – | 15% | 43 µM | O=C(O)c1ccc(COc2ccc3ccccc3c2/C=N/c2ccc(N3CCOCC3)cc2)cc1

Second part, the compound before the results:

Structure (SMILES) | Activity [1] | IC50 [2] | Activity [3] | IC50 [4] | Activity [5] | Activity [6] | IC50 [7]
CCOC(=O)N1CCc2c(sc(NC(=O)Cc3ccc(OC)cc3)c2C(=O)Nc2ccc(C(=O)OC)cc2)C1 | – | – | Active | – | – | 40% | 1.5 µM
CCOC(=O)C[C@H](C)NC(=O)c1csc(C2CCN(C(=O)c3c(F)cccc3Cl)CC2)n1 | 15% | – | Active | 44 µM | – | 20% | –
CCn1c(SCC(=O)Nc2ccc(C(=O)O)cc2)nnc1-c1cc2cccc(OC)c2o1 | – | 390 µM | Active | – | – | 15% | 1 µM
